# Measured values taken from paper PMC4102658 (Circulation. Cardiovascular imaging, 2014).
# Target: T1, fibrin (Rattus norvegicus, UniProt P02680+P06399+P14480)
# T1 sequence (P06399 20-550 isoform P06399-2 limits assumed): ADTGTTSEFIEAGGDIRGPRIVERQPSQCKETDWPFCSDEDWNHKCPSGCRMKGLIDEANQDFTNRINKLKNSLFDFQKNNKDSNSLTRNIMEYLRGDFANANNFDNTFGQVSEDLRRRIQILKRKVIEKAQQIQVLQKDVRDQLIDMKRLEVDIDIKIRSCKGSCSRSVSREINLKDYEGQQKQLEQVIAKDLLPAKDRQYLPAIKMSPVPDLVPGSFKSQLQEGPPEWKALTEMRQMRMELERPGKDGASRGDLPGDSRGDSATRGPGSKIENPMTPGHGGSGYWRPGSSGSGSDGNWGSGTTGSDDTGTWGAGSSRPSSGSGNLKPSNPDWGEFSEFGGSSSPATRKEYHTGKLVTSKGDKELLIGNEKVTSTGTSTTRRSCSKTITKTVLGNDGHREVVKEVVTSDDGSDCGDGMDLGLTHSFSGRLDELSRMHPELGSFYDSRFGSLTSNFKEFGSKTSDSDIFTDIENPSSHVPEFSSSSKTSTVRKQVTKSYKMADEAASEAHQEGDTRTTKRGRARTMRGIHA
# T1 sequence (P14480 33-479 limits assumed): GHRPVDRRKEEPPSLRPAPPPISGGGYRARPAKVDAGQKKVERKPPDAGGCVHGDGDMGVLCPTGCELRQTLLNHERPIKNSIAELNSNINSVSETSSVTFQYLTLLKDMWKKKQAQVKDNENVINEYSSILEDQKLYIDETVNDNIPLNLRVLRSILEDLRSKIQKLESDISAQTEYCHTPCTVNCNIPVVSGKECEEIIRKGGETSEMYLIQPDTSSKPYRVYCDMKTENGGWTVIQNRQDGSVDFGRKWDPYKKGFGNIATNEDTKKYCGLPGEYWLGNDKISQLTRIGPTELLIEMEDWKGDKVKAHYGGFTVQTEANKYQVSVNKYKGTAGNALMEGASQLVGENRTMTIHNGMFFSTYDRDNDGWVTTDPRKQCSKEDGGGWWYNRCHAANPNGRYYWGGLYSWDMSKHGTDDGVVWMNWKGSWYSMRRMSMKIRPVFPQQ
# T1 sequence (P02680 26-437 isoform P02680-2 limits assumed): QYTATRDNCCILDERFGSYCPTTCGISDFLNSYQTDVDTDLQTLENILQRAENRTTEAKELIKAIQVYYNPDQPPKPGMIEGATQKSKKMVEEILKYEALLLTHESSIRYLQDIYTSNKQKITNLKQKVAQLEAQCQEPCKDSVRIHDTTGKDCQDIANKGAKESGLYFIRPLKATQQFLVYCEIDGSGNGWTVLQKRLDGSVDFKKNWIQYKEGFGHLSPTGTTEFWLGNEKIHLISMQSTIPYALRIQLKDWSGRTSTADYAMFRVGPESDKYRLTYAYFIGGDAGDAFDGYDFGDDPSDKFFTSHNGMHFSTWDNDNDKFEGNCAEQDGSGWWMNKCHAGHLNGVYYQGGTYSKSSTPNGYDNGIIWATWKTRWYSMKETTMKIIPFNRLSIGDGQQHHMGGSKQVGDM
# Assay: brain autoradiography, embolic stroke with rtPA or vehicle
# Assay type: in vivo
# Settings: rtPA-treated animals
# Method in brief: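 Rats with embolic clot in ICA/MCA got ~300 μCi probe (0.3–0.4 mL, saline flush) 15–30 min after surgery. About 1 h after clot injection they received rtPA (10 mg/kg i.v., 10% bolus, 90% infused over 30 min) or 1 mL saline. Euthanised after 45 min baseline plus 90 min PET. 2 mm brain sections autoradiographed; ipsilateral/contralateral ICA-MCA ROI activity ratio; mean ± S.E.M.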
substance,measurement,value
"rtPA: recombinant tissue plasminogen activator (alteplase), thrombolytic treatment",ipsilateral to contralateral ICA-MCA ratio by autoradiography with FBP7,~1
